DAT uptake mod: modulates human dopamine transporter uptake under cocaine; hit rate 1.3% among 110,000; B-score at 10 µM; LLC-PK1 hDAT cells, [14C]-dopamine uptake with cocaine IC80; actives deviate in either direction; Q01959; AID 449768;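 active means Z score or B-score, a plate-position-corrected score, falls beyond the plate's 99.7% confidence bounds, in either direction; inactive means both scores lie inside the 99.7% bounds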;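 further: scored against the spread of the other compound wells on the same plate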
Target sequence (Q01959 whole entry, looked up): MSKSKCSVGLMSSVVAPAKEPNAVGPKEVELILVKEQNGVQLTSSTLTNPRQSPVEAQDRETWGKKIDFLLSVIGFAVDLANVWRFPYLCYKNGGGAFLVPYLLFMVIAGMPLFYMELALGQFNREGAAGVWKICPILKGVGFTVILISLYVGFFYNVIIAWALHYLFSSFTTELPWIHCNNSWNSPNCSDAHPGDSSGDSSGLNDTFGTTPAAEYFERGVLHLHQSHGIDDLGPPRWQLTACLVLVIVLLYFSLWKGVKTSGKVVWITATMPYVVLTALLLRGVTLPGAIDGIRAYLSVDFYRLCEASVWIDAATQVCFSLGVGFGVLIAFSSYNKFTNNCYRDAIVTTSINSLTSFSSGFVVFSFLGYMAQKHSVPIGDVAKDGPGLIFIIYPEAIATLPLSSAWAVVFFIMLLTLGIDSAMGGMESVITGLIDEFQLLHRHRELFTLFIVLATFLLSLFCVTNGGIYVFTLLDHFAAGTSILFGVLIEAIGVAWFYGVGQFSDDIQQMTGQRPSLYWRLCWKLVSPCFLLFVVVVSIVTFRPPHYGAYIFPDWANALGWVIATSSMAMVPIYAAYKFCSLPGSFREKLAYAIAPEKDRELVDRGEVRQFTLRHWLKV
Cav3 T inh: inhibitors of human Cav3.2 T-type calcium channel; Cav3.2-expressing cells, Fluo-4 calcium fluorescence FDSS; active compounds read low; B-score at 10 µM; hit rate 4% among 100,000;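 active means single-dose well whose peak fluorescence ratio is a statistical outlier from its plate by either plate-standardised score or position-corrected B-score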
PTK2B oligo ant: Pyk2 (human) oligomerization antagonism; Q14289; Q293 cells, Pyk2 FERM NanoBiT luminescence; active compounds read low; AID 1347419; hit rate 0.83% among 99,000; z-score (the deposit names both 25 µM and 10 µM);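 active means Z-score of -3 or lower, scaled per plate to the spread of control and sample wells; inactive means z-score above -3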;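 further: negative z-score means lost luminescence so less FERM oligomerization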
Rev-RRE block: disrupts HIV-1 Rev binding to RRE RNA. P05866. Rev peptide-RRE RNA binding, FRET. AID 704. inhibition, % at 8 µM. hit rate 0.79% among 97,000;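 active means inhibition above the screen-wide mean plus 3 SD, cut at about 35% in these data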;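 further: 0% = median DMSO wells and 100% = median Neomycin B control wells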
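Assay system: Labelled RRE RNA duplex and labelled Rev peptide | Times: 5 min preincubation and 15 min binding, 25 °C | Detection: FRET, ex 480 nm, em 540 and 671 nm | Evaluation: % inhibition of FRET ratio versus controls | Benchmarks: DMSO wells as 0% and neomycin B wells as 100% inhibition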
Measles CPE: protection of cells from measles virus; Measles virus-infected cells, CPE protection, absorbance; protection (pct of control), % at 4 µM; hit rate 1.5% among 140,000; in the data active means protection mostly above about 24%, no sharp cut-off; inactive means mostly below about 26%
Phagocyt inh: macrophage phagocytosis inhibition | J774A.1 macrophage IgG-bead phagocytosis, imaging | inhibition, % at 5 µM | hit rate 0.07% among 110,000;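 active means inhibition above the mean of the plate negative controls plus 5 SD, cut at about 13% in these data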;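 further: phagocytic index as fraction of beads internalized from green versus red external bead signal; plate controls were DMSO negative control for no effect and cytochalasin-D positive control for full effect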
Numbers without * were called inactive; x = not tested or not shown. The list is not random: actives were taken first. Their share in the collection is about 5.9%.

SMILES | DAT uptake mod | Cav3 T inh | PTK2B oligo ant | Rev-RRE block | Measles CPE | Phagocyt inh
Cc1ccc(-n2nnnc2CSc2nnc(-c3ccc(O)cc3)o2)cc1 | x | x | x | x | 19 | -7
Cc1cc(/C=C(/C#N)c2nc3ccccc3[nH]2)c(C)n1-c1cccc([N+](=O)[O-])c1 | 0.54 | -11* | -0.86 | 4 | 11 | 1
Cc1nc(SCC(=O)Nc2c(C)n(C)n(-c3ccccc3)c2=O)[nH]c(=O)c1C | 0.11 | -0.45 | 1.6 | 8 | x | x
COc1ccc(Nc2nc(C(F)(F)F)nc(C)c2C#N)cc1 | x | x | -0.22 | x | 16 | -9
O=C(Nc1cccc2ccccc12)c1ccc(Cn2cc(Cl)cn2)cc1 | 0.11 | -3.9* | 0.85 | 4 | 5 | -2
CCc1ccc(-c2nn(-c3ccccc3)cc2C2SCC(=O)N2Cc2ccco2)cc1 (configuration not stated) | x | x | -0.67 | 4 | 17 | -2
COc1cccc(/C=N/NC(=O)C(=O)N/N=C/c2cccc(OC)c2OC)c1OC | x | x | x | x | 14 | -3
O=C(NCc1ccc2c(c1)OCO2)c1ccc(CN2CCc3ccccc3C2)cc1 | 0.078 | -5.3* | 1.6 | 3 | 4 | -1
CC(=O)Nc1cc2c(cc1C(C)=O)OCCO2 | -0.37 | x | 0.87 | 6 | 8 | -1
CCc1cccc(C)c1NC(=O)CO/N=C(\C)c1cc2ccccc2o1 | x | x | x | x | 8 | -9
COc1ccc(C(=O)NC(=S)Nc2cccc(Cl)c2N2CCOCC2)cc1[N+](=O)[O-] | -0.11 | -0.33 | -1 | 0 | 3 | 0
COc1ccc2c(c1)OC1(C)CC2C(C(=O)c2ccccc2OC)C(=O)N1 (configuration not stated) | x | x | x | x | 31* | x
COC(=O)C1=C[C@@H](C(=O)OC)[C@@H]2C3=C(C(=O)[C@@]2(C)NC(=O)c2ccccc2)[C@H](C)C(C(=O)OC)=C(C(=O)OC)[C@@H]3C1 | 0.87 | 0.4 | x | x | x | x
CC(C)(C)NS(=O)(=O)c1ccc2nc(NC(=O)Cc3cccs3)sc2c1 | -1.7 | -4.2* | -1.6 | 19 | 27 | 0
O=C(O)/C(=C\c1ccco1)NC(=O)c1ccccc1 | x | x | -0.57 | x | 30* | -7
Cc1ccc(OCCOc2ccc(Br)cc2)c([N+](=O)[O-])n1 | x | x | x | x | 9 | 0
O=C(NCCCc1ccccc1)c1ccccc1O | 1.1 | -2.6 | 0.15 | 7 | 2 | 0
COC(=O)c1cc2c(C)cc3ccc(C)cn3c-2c1C(=O)OC | 0.51 | -0.48 | -0.15 | 36* | 8 | -2
Cc1ccc(C(=O)Cn2nnc3ccccc32)cc1 | -0.36 | -0.09 | -0.25 | -2 | 7 | x
O=C(CSc1cccs1)Nc1ccc2ccccc2c1 | 0.012 | -5.3* | -0.19 | 5 | 11 | x
COc1cccc(SCc2noc(C(=O)NCCCN3CCOCC3)c2C(=O)NCCCN2CCOCC2)c1 | -0.44 | 0.44 | x | x | x | x
CC(C)C(C)(C#N)NC(=O)CSc1nc2scc(-c3ccco3)c2c(=O)n1-c1ccccc1 (configuration not stated) | 0.45 | -5.1* | 0.18 | 6 | 14 | 1
CC1(c2ccccc2)CC(C)(C)N2C(=O)C3(C(C#N)=C(N)Oc4cc(O)ccc43)c3cccc1c32 (configuration not stated) | 0.62 | -4.9* | -1.6 | 11 | 18 | 0
CC(=O)N/C(=C/c1ccc2c(c1)OCO2)C(=O)NCCO | x | x | x | x | 10 | -5
CC(=O)c1ccc(N2CCN(C(=O)CCS(=O)(=O)c3ccc(C)cc3)CC2)cc1 | -0.0019 | x | 0.48 | x | 47* | 0
SMILES | DAT uptake mod | Cav3 T inh | PTK2B oligo ant | Rev-RRE block | Measles CPE | Phagocyt inh
CCOC(=O)C1=C(C)NC(SCC(=O)Nc2nc(C)cs2)=C(C#N)C1c1cccs1 (configuration not stated) | 0.1 | -6.9* | x | 8 | 13 | 1
COc1cc(CN2CCN(c3ccccc3F)CC2)c([N+](=O)[O-])cc1OC | x | x | x | x | 15 | -2
COc1ccccc1NC(=O)CCn1c(=O)sc2ccccc21 | 0.015 | -0.15 | 0.36 | 7 | 51* | x
Cc1cc2ncn(C(=O)c3cc(-c4ccccc4)nc4ccccc34)c2cc1C | x | x | x | x | 29* | -6
Cc1occc1-c1nnc(SCC(=O)NCCc2ccccc2)n1Cc1ccccc1 | -0.043 | -5* | -0.11 | 1 | 30 | -4
C=CCOc1c(Br)cc(CNc2ccc(NC(=O)C(C)C)c(OC)c2)cc1OCC | x | x | x | x | 6 | -6
Cn1/c(=N/N=C/c2ccc([N+](=O)[O-])cc2)sc2ccccc21 | -0.67 | -1.4 | x | 58* | 10 | x
C/C=C/C(=O)OCC(=O)Nc1c(Cl)cccc1Cl | -0.51 | 1 | -0.13 | 2 | 30* | -1
COc1cccc(NS(=O)(=O)c2cc(C)sc2C)c1 | 2.6* | -3.3 | -1.4 | 2 | 14 | x
O=C(Nc1cccnc1)Nc1ccccn1 | -0.36 | 0.027 | -0.43 | 5 | 14 | -2
CCn1nc(C)c(C2C(C#N)=C(N)OC3=C2C(=O)CC(C)(C)C3)c1C (configuration not stated) | x | x | x | x | 11 | -4
O=C(Nc1ccccc1)C(=O)Nc1ccccn1 | -0.99 | -0.18 | 0.28 | 6 | 27* | x
O=C(NCCO)c1ccccc1O | -9.9* | 0.0076 | -0.22 | 7 | 26* | 4
CCOC(=O)CCNC(=O)Nc1ccc2nc(C)n(Cc3ccc(Cl)cc3)c(=O)c2c1 | -0.35 | -3 | -0.86 | 15 | 38* | 2
CN(C)CCCNCC(=O)Nc1ccccc1N1CCOCC1 | -7.7* | 0.15 | 0.04 | 5 | 15 | -1
Cc1ccc(S(=O)(=O)Nc2nc3ccccc3nc2N2CCN(c3ccccc3F)CC2)cc1 | -0.76 | -3.6* | -0.17 | 9 | 5 | x
O=C(Nc1ccccc1N1CCN(C(=O)c2ccc(Cl)cc2)CC1)c1cc2ccccc2o1 | 0.069 | -3.1* | -1.8 | 1 | 7 | -2
CC(=O)c1ccc(N2C(=O)C3C(C2=O)C(C(=O)c2ccc(Cl)cc2)N2CCCC32)cc1 (configuration not stated) | 0.93 | -3.3 | x | 62* | 13 | 0
CC(C)c1nn2c(=O)cc(O)nc2s1 | x | x | x | x | 26 | -11
COc1ccc(N(CC(=O)Nc2ccc3c(c2)OCO3)S(=O)(=O)c2ccc(F)cc2)cc1 | x | x | x | x | 16 | 0
COc1cccc(OC)c1C(=O)OCC(=O)Nc1ccc(OC(F)(F)F)cc1 | 1.1 | -4.8* | -1.3 | 9 | 9 | 0
CCc1sc(N(C(=O)Cc2ccccc2)c2ccccc2)nc1-c1ccccc1 | 0.83 | 0.0067 | -0.75 | 22 | 14 | x
CC(C)NC(=O)COC(=O)c1cc(Br)ccc1Cl | x | x | x | x | 52* | 0
